System: HEK-293T
Experiment: Multiplex assay against HEK293T
Assay type: toxicity, cell-based
Details: human
In short: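 Four dyes were applied at seeding to live cells: Hoechst33342, BioTracker Green Microtubule Cytoskeleton Dye, MitoTracker Red and Annexin V Alexa Fluor 680. Imaging after compound addition used a CQ1 microscope at 37°C and 5% CO2. CellPathfinder machine-learning gating then sorted cells into Hoechst high-intensity objects or normal cells, normal cells into healthy, pyknosed or fragmented nuclei, and pyknosed cells into mitotic or apoptotic, with tubulin, mitochondrial-mass and membrane-permeability phenotypes given as per cents of healthy-nucleus cells.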

[1] = 12 h, 1 µM, compound concentration 1 uM, replicate 1
[2] = 12 h, 1 µM, compound concentration 1 uM, replicate 2
[3] = 12 h, 10 µM, compound concentration 10 uM, replicate 1
[4] = 12 h, 10 µM, compound concentration 10 uM, replicate 2
[5] = 24 h, 1 µM, compound concentration 1 uM, replicate 1
[6] = 24 h, 1 µM, compound concentration 1 uM, replicate 2
[7] = 24 h, 10 µM, compound concentration 10 uM, replicate 1
[8] = 24 h, 10 µM, compound concentration 10 uM, replicate 2
[9] = 48 h, 1 µM, compound concentration 1 uM, replicate 1
[10] = 48 h, 1 µM, compound concentration 1 uM, replicate 2
[11] = 48 h, 10 µM, compound concentration 10 uM, replicate 1
[12] = 48 h, 10 µM, compound concentration 10 uM, replicate 2

CCCN1CCC[C@@H]2Cc3n[nH]cc3C[C@H]21.Cl [QUINPIROLE HYDROCHLORIDE]
Population Apoptotic (%) [1]: 32%
Population Fragmented Nuclei (%) [1]: 6%
Population Healthy Nuclei (%) [1]: 84%
Population Hoechst High Intensity Objects (%) [1]: 6%
Population Membrane Permeable-Phenotype (%) [1]: 0%
Population Mitochondria Different-Phenotype (%) [1]: 37%
Population Mitotic Cells (%) [1]: 67%
Population Normal (%) [1]: 93%
Population Pyknosed Nuclei (%) [1]: 9%
Population Tubulin-Different-Phenotype (%) [1]: 22%
Total Cell Count [1]: 447
Population Apoptotic (%) [2]: 63%
Population Fragmented Nuclei (%) [2]: 4%
Population Healthy Nuclei (%) [2]: 82%
Population Hoechst High Intensity Objects (%) [2]: 3%
Population Mitochondria Different-Phenotype (%) [2]: 67%
Population Mitotic Cells (%) [2]: 36%
Population Normal (%) [2]: 96%
Population Pyknosed Nuclei (%) [2]: 12%
Population Tubulin-Different-Phenotype (%) [2]: 26%
Total Cell Count [2]: 294
Population Apoptotic (%) [3]: 55%
Population Fragmented Nuclei (%) [3]: 11%
Population Healthy Nuclei (%) [3]: 72%
Population Hoechst High Intensity Objects (%) [3]: 9%
Population Membrane Permeable-Phenotype (%) [3]: 0%
Population Mitochondria Different-Phenotype (%) [3]: 53%
Population Mitotic Cells (%) [3]: 44%
Population Normal (%) [3]: 90%
Population Pyknosed Nuclei (%) [3]: 15%
Population Tubulin-Different-Phenotype (%) [3]: 40%
Total Cell Count [3]: 381
Population Apoptotic (%) [4]: 46%
Population Fragmented Nuclei (%) [4]: 5%
Population Healthy Nuclei (%) [4]: 78%
Population Hoechst High Intensity Objects (%) [4]: 5%
Population Mitochondria Different-Phenotype (%) [4]: 69%
Population Mitotic Cells (%) [4]: 53%
Population Normal (%) [4]: 94%
Population Pyknosed Nuclei (%) [4]: 16%
Population Tubulin-Different-Phenotype (%) [4]: 26%
Total Cell Count [4]: 312
Population Apoptotic (%) [5]: 30%
Population Fragmented Nuclei (%) [5]: 12%
Population Healthy Nuclei (%) [5]: 79%
Population Hoechst High Intensity Objects (%) [5]: 3%
Population Membrane Permeable-Phenotype (%) [5]: 0%
Population Mitochondria Different-Phenotype (%) [5]: 17%
Population Mitotic Cells (%) [5]: 70%
Population Normal (%) [5]: 96%
Population Pyknosed Nuclei (%) [5]: 8%
Population Tubulin-Different-Phenotype (%) [5]: 14%
Total Cell Count [5]: 600
Population Apoptotic (%) [6]: 29%
Population Fragmented Nuclei (%) [6]: 8%
Population Healthy Nuclei (%) [6]: 81%
Population Hoechst High Intensity Objects (%) [6]: 2%
Population Mitochondria Different-Phenotype (%) [6]: 37%
Population Normal (%) [6]: 97%
Population Pyknosed Nuclei (%) [6]: 9%
Population Tubulin-Different-Phenotype (%) [6]: 16%
Total Cell Count [6]: 390
Population Apoptotic (%) [7]: 45%
Population Fragmented Nuclei (%) [7]: 10%
Population Healthy Nuclei (%) [7]: 77%
Population Hoechst High Intensity Objects (%) [7]: 4%
Population Membrane Permeable-Phenotype (%) [7]: 0%
Population Mitochondria Different-Phenotype (%) [7]: 38%
Population Mitotic Cells (%) [7]: 54%
Population Normal (%) [7]: 95%
Population Pyknosed Nuclei (%) [7]: 11%
Population Tubulin-Different-Phenotype (%) [7]: 27%
Total Cell Count [7]: 529
Population Apoptotic (%) [8]: 43%
Population Fragmented Nuclei (%) [8]: 7%
Population Healthy Nuclei (%) [8]: 78%
Population Hoechst High Intensity Objects (%) [8]: 2%
Population Mitochondria Different-Phenotype (%) [8]: 43%
Population Mitotic Cells (%) [8]: 56%
Population Normal (%) [8]: 97%
Population Pyknosed Nuclei (%) [8]: 13%
Population Tubulin-Different-Phenotype (%) [8]: 13%
Total Cell Count [8]: 406
Population Apoptotic (%) [9]: 21%
Population Fragmented Nuclei (%) [9]: 16%
Population Healthy Nuclei (%) [9]: 76%
Population Hoechst High Intensity Objects (%) [9]: 1%
Population Membrane Permeable-Phenotype (%) [9]: 1%
Population Mitochondria Different-Phenotype (%) [9]: 9%
Population Mitotic Cells (%) [9]: 78%
Population Normal (%) [9]: 98%
Population Pyknosed Nuclei (%) [9]: 6%
Population Tubulin-Different-Phenotype (%) [9]: 10%
Total Cell Count [9]: 1105
Population Apoptotic (%) [10]: 33%
Population Fragmented Nuclei (%) [10]: 11%
Population Healthy Nuclei (%) [10]: 84%
Population Hoechst High Intensity Objects (%) [10]: 2%
Population Mitochondria Different-Phenotype (%) [10]: 19%
Population Mitotic Cells (%) [10]: 66%
Population Pyknosed Nuclei (%) [10]: 4%
Population Tubulin-Different-Phenotype (%) [10]: 8%
Total Cell Count [10]: 649
Population Apoptotic (%) [11]: 40%
Population Fragmented Nuclei (%) [11]: 15%
Population Healthy Nuclei (%) [11]: 78%
Population Hoechst High Intensity Objects (%) [11]: 2%
Population Membrane Permeable-Phenotype (%) [11]: 1%
Population Mitochondria Different-Phenotype (%) [11]: 23%
Population Mitotic Cells (%) [11]: 59%
Population Normal (%) [11]: 97%
Population Pyknosed Nuclei (%) [11]: 6%
Population Tubulin-Different-Phenotype (%) [11]: 15%
Total Cell Count [11]: 772
Population Apoptotic (%) [12]: 33%
Population Fragmented Nuclei (%) [12]: 13%
Population Healthy Nuclei (%) [12]: 80%
Population Hoechst High Intensity Objects (%) [12]: 1%
Population Membrane Permeable-Phenotype (%) [12]: 0%
Population Mitochondria Different-Phenotype (%) [12]: 28%
Population Mitotic Cells (%) [12]: 66%
Population Normal (%) [12]: 98%
Population Tubulin-Different-Phenotype (%) [12]: 13%
Total Cell Count [12]: 654

Cl.Clc1ccc2nsnc2c1NC1=NCCN1 [TIZANIDINE HYDROCHLORIDE]
Population Apoptotic (%) [1]: 39%
Population Fragmented Nuclei (%) [1]: 9%
Population Healthy Nuclei (%) [1]: 80%
Population Hoechst High Intensity Objects (%) [1]: 8%
Population Membrane Permeable-Phenotype (%) [1]: 0%
Population Mitochondria Different-Phenotype (%) [1]: 36%
Population Mitotic Cells (%) [1]: 60%
Population Normal (%) [1]: 91%
Population Pyknosed Nuclei (%) [1]: 9%
Population Tubulin-Different-Phenotype (%) [1]: 26%
Total Cell Count [1]: 474
Population Apoptotic (%) [2]: 44%
Population Fragmented Nuclei (%) [2]: 2%
Population Healthy Nuclei (%) [2]: 83%
Population Hoechst High Intensity Objects (%) [2]: 9%
Population Mitochondria Different-Phenotype (%) [2]: 62%
Population Mitotic Cells (%) [2]: 55%
Population Normal (%) [2]: 90%
Population Pyknosed Nuclei (%) [2]: 13%
Population Tubulin-Different-Phenotype (%) [2]: 20%
Total Cell Count [2]: 373
Population Apoptotic (%) [3]: 30%
Population Fragmented Nuclei (%) [3]: 9%
Population Healthy Nuclei (%) [3]: 80%
Population Hoechst High Intensity Objects (%) [3]: 6%
Population Membrane Permeable-Phenotype (%) [3]: 0%
Population Mitochondria Different-Phenotype (%) [3]: 45%
Population Mitotic Cells (%) [3]: 70%
Population Normal (%) [3]: 93%
Population Pyknosed Nuclei (%) [3]: 9%
Population Tubulin-Different-Phenotype (%) [3]: 32%
Total Cell Count [3]: 450
Population Apoptotic (%) [4]: 46%
Population Fragmented Nuclei (%) [4]: 7%
Population Healthy Nuclei (%) [4]: 79%
Population Hoechst High Intensity Objects (%) [4]: 4%
Population Mitochondria Different-Phenotype (%) [4]: 67%
Population Mitotic Cells (%) [4]: 53%
Population Normal (%) [4]: 95%
Population Pyknosed Nuclei (%) [4]: 13%
Population Tubulin-Different-Phenotype (%) [4]: 27%
Total Cell Count [4]: 343
Population Apoptotic (%) [5]: 32%
Population Fragmented Nuclei (%) [5]: 11%
Population Healthy Nuclei (%) [5]: 79%
Population Hoechst High Intensity Objects (%) [5]: 4%
Population Membrane Permeable-Phenotype (%) [5]: 0%
Population Mitochondria Different-Phenotype (%) [5]: 20%
Population Mitotic Cells (%) [5]: 67%
Population Normal (%) [5]: 95%
Population Pyknosed Nuclei (%) [5]: 8%
Population Tubulin-Different-Phenotype (%) [5]: 17%
Total Cell Count [5]: 597
Population Apoptotic (%) [6]: 45%
Population Fragmented Nuclei (%) [6]: 10%
Population Healthy Nuclei (%) [6]: 80%
Population Hoechst High Intensity Objects (%) [6]: 5%
Population Mitochondria Different-Phenotype (%) [6]: 38%
Population Mitotic Cells (%) [6]: 54%
Population Normal (%) [6]: 94%
Population Tubulin-Different-Phenotype (%) [6]: 15%
Total Cell Count [6]: 434
Population Apoptotic (%) [7]: 32%
Population Fragmented Nuclei (%) [7]: 11%
Population Healthy Nuclei (%) [7]: 78%
Population Hoechst High Intensity Objects (%) [7]: 5%
Population Membrane Permeable-Phenotype (%) [7]: 1%
Population Mitochondria Different-Phenotype (%) [7]: 23%
Population Mitotic Cells (%) [7]: 67%
Population Normal (%) [7]: 94%
Population Pyknosed Nuclei (%) [7]: 9%
Population Tubulin-Different-Phenotype (%) [7]: 18%
Total Cell Count [7]: 621
Population Apoptotic (%) [8]: 29%
Population Fragmented Nuclei (%) [8]: 10%
Population Healthy Nuclei (%) [8]: 81%
Population Hoechst High Intensity Objects (%) [8]: 6%
Population Membrane Permeable-Phenotype (%) [8]: 0%
Population Mitochondria Different-Phenotype (%) [8]: 46%
Population Mitotic Cells (%) [8]: 70%
Population Normal (%) [8]: 93%
Population Pyknosed Nuclei (%) [8]: 7%
Total Cell Count [8]: 443
Population Apoptotic (%) [9]: 17%
Population Fragmented Nuclei (%) [9]: 16%
Population Healthy Nuclei (%) [9]: 77%
Population Hoechst High Intensity Objects (%) [9]: 2%
Population Membrane Permeable-Phenotype (%) [9]: 3%
Population Mitochondria Different-Phenotype (%) [9]: 13%
Population Mitotic Cells (%) [9]: 82%
Population Normal (%) [9]: 97%
Population Pyknosed Nuclei (%) [9]: 6%
Population Tubulin-Different-Phenotype (%) [9]: 10%
Total Cell Count [9]: 1005
Population Apoptotic (%) [10]: 33%
Population Fragmented Nuclei (%) [10]: 14%
Population Healthy Nuclei (%) [10]: 79%
Population Hoechst High Intensity Objects (%) [10]: 3%
Population Membrane Permeable-Phenotype (%) [10]: 1%
Population Mitochondria Different-Phenotype (%) [10]: 19%
Population Mitotic Cells (%) [10]: 66%
Population Normal (%) [10]: 96%
Population Tubulin-Different-Phenotype (%) [10]: 7%
Total Cell Count [10]: 661
Population Apoptotic (%) [11]: 24%
Population Fragmented Nuclei (%) [11]: 19%
Population Healthy Nuclei (%) [11]: 74%
Population Hoechst High Intensity Objects (%) [11]: 3%
Population Membrane Permeable-Phenotype (%) [11]: 1%
Population Mitochondria Different-Phenotype (%) [11]: 13%
Population Mitotic Cells (%) [11]: 75%
Population Normal (%) [11]: 96%
Population Pyknosed Nuclei (%) [11]: 5%
Population Tubulin-Different-Phenotype (%) [11]: 10%
Total Cell Count [11]: 995
Population Apoptotic (%) [12]: 25%
Population Fragmented Nuclei (%) [12]: 13%
Population Healthy Nuclei (%) [12]: 81%
Population Hoechst High Intensity Objects (%) [12]: 5%
Population Mitochondria Different-Phenotype (%) [12]: 23%
Population Normal (%) [12]: 94%
Population Pyknosed Nuclei (%) [12]: 4%
Population Tubulin-Different-Phenotype (%) [12]: 19%
Total Cell Count [12]: 600
